# In the library only some 2.7% were active in any assay of this set; here they are far more common.
# Hep lipid drop = modulators of hepatic lipid droplet formation; actives 0.4% (n = 240,000); inhibition, % at 6.5 µM; AML12 mouse hepatocytes, oleate lipid droplets, BODIPY imaging;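 active = lipid droplet intensity inhibited by at least 50%, with more than 500 cells counted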
#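 Technique: fluorescence imaging, 20x objective, two fields per well / Assay system: AML12 hepatocytes (mouse) / Measure: % inhibition of lipid droplet signal / Doses: 6.5 µM single-point dosing / Incubation: overnight exposure / Reagent: 100 µM oleic acid challenge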
# MC4R barr agon = activates human MC4R beta-arrestin recruitment; P32245; U2OS MC4R beta-arrestin complementation, luminescence; percent of melanotan II response, DMSO zero; activation, % at 8.9 µM; actives 0.98% (n = 360,000); AID 540308;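 active = activation above a per-plate cutoff, the mean activation of sample wells on that plate plus 3 SD, cut at about 8% in these data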
# PREPL inhibitor = inhibits the human prolyl oligopeptidase-like enzyme. Q4J6C6. recombinant PREPL, fluorescence polarization activity-based probe. inhibition, % at 5.96 µM. actives 0.68% (n = 320,000). AID 2751; in the data active = inhibition above about 43%;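 also: 0% = enzyme with DMSO and 100% = wells lacking enzyme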
# Target sequence (Q4J6C6 whole entry, looked up): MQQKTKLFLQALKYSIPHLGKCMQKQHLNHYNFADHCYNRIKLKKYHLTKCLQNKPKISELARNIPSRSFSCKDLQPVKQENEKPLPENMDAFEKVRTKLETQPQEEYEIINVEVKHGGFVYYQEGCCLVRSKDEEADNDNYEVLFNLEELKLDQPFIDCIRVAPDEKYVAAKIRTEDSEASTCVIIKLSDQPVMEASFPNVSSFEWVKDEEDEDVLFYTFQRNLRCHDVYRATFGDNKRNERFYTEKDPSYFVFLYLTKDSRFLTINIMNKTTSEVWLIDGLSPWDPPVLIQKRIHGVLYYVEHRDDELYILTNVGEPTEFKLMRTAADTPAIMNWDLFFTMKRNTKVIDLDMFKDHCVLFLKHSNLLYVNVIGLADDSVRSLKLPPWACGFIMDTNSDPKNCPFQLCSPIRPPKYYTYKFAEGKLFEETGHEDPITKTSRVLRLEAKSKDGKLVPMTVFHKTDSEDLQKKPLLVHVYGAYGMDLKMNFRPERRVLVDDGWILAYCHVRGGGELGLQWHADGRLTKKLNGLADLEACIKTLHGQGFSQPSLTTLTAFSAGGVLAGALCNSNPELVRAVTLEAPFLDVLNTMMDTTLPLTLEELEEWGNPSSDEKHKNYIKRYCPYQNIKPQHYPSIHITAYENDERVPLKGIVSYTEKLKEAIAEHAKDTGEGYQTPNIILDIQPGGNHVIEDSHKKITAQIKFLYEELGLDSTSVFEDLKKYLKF
# NTR1 ag = agonists of human neurotensin receptor NTR1 | P30989 | AID 493036 | actives 0.17% (n = 330,000) | NTR1-U2OS beta-arrestin-GFP spot imaging, agonist mode | activation, % at 20 µM;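 active = activation at or above 40% of the spot to cytoplasm intensity ratio, with at least 20 cells analyzed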;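 also: 0% = DMSO without peptide and 100% = 100 nM NTR1 peptide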
# m5-HT2A agonist = agonists of mouse serotonin 5-HT2A receptor (HTR2A); activation, % at 7.6 µM; CHO-K1 mHTR2A beta-arrestin complementation, luminescence; percent of 30 µM serotonin response; P35363; actives 0.66% (n = 360,000);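 active = activation above a run cutoff, the mean activation of all tested compounds plus 3 SD, cut at about 14% in these data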;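 also: 0% = plate median of compound wells and 100% = 30 µM serotonin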
# MC4R antag cAMP = human MC4R antagonism in cAMP assay; P32245; MC4R-expressing cells, MTII-stimulated cAMP, LANCE TR-FRET; inhibition, % at 6.5 µM; actives 0.48% (n = 360,000); AID 540295;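 active = inhibition above its plate's cutoff, the mean of tested wells on that plate plus 3 SD, cut at about 29% in these data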;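 also: 0% = Melanotan II alone and 100% = Melanotan II plus saturating MCL0020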
#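 Assay system: human MC4R-expressing U2OS cells; reagent: Melanotan II stimulation of cells; dosing: 6.5 µM single dose; timing: compound 30 min, challenge 1 h, detection 1 h; signal: TR-FRET cAMP assay; replicates: one well per compound, no replicates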
# OPRM1 ag = activates human mu opioid receptor in HTR2A counterscreen; activation, % at 9.3 µM; U2OS OPRM1 beta-arrestin PathHunter, luminescence; DMSO 0%, DAMGO 9.3 µM 100%; actives 5.3% (n = 2,300); AID 624380; shares compounds with m5-HT2A agonist;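 active = mean activation above the mean of DMSO-only wells plus 3 SD, cut at about 0.5% in these data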
# HTR2A ag conf = mouse HTR2A agonism confirmed | shares compounds with m5-HT2A agonist | CHO-K1 PathHunter beta-arrestin recruitment, luminescence; DMSO 0%, 30 µM serotonin 100% | activation, % at 7.6 µM | actives 19% (n = 2,300) | AID 624381;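 active = mean activation across triplicates above the hit threshold derived in the original primary screen, cut at about 15% in these data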
# * = called active by the depositor; x = no result given.
SMILES,Hep lipid drop,MC4R barr agon,PREPL inhibitor,NTR1 ag,m5-HT2A agonist,MC4R antag cAMP,OPRM1 ag,HTR2A ag conf
O=[N+]([O-])c1cccc(CN2CCCCCC2)c1,-2,-1,30,2,0,0,x,x
CN1CCC(=NNC(=O)CN(c2ccc([N+](=O)[O-])cc2)S(=O)(=O)c2ccccc2)CC1,21,0,-44,1,17*,4,-1,-5
Cc1cc(C)c2nc(NNC(=O)c3ccc(S(=O)(=O)N4CC(C)CC(C)C4)cc3)sc2c1 (stereo unspecified),-66,1,4,9,62*,9,0,-4
Cc1ccc(NC(=O)CN(C)C(=O)Cc2ccc(Cl)cc2Cl)cc1,-15,1,2,0,-4,1,x,x
CCNC(=O)C1(C)CCCN1C(=O)c1ccc(C#N)cc1 (stereo unspecified),x,1,x,x,-5,9,x,x
COc1ccc(CC(=O)NCc2n[nH]c(=S)n2-c2ccccc2OC)cc1,-4,-3,11,2,-3,0,x,x
NC(Cc1ccccc1)c1csc(Nc2nncc3ccccc23)n1 (stereo unspecified),x,2,x,x,3,1,x,x
OC(Cc1ccnc2ccccc12)C(Cl)(Cl)Cl (stereo unspecified),x,2,x,x,6,8,x,x
COc1cc(/C=C2\CCc3ccccc3C2=O)cc(OC)c1OC,-10,-2,7,0,19*,2,-1,-3
O=C(NCCN1CCN(c2cccc(Cl)c2)CC1)C1CCCN(S(=O)(=O)c2cnc[nH]2)C1 (stereo unspecified),x,0,14,-2,14,2,x,x
Cc1ccccc1C(=O)c1cccn1CC(=O)NCc1ccccc1Cl,-6,7,-9,-1,26*,3,0,5
Cc1nc2ncnn2c(C)c1CCC(=O)NCCCN1CCN(c2cccc(Cl)c2)CC1,10,-1,28,0,24*,14,0.9*,80*
O=C(COC(=O)c1cccc(-n2cnnn2)c1)c1ccc(F)c(F)c1,x,-2,x,x,2,2,x,x
Cc1ccccc1CC(=O)N1CCN(S(=O)(=O)c2cccs2)CC1,16,-4,12,2,16*,15,0,-5
CC1(C)CC(=O)C/C(=N\NC(=S)NCc2ccccc2)C1,-1,-2,3,0,17*,4,-1,-5
O=S1(=O)CCC(NC(=S)N2CCCCC2)C1 (stereo unspecified),-6,-2,5,0,17*,9,-1,-3
O=C(NC1CCCCC1)N(c1ccccc1)c1nnc(-c2cccc([N+](=O)[O-])c2)s1,x,0,x,x,-2,-3,x,x
CCOc1cc(C2C(C(C)=O)=C(C)Nc3ncnn32)ccc1O (stereo unspecified),13,0,9,-1,15*,15,-1,-3
Cc1cc(NC(=O)COC(=O)C2CCN(S(=O)(=O)c3cccc(Cl)c3Cl)CC2)no1,-9,-1,7,6,24*,8,-1,-4
CCCC[C@@H]1CNCCN1CCc1cc(C(F)(F)F)cc(C(F)(F)F)c1,x,5,10,14,9,1,x,x
CN1OC[C@@H]2CN(Cc3cc(Cl)cc(Cl)c3)[C@H](c3cccc(Oc4ccccc4)c3)C[C@@H]21,x,-1,x,x,15*,-1,-1,-3
Cc1ccc(NC(=O)CSc2nc3ccccc3c(=O)n2CCCN2CCCCC2)cc1Cl,-4,6,0,23,30*,3,0,10
CCOC(=O)N1CCN(C(=O)CN(C)S(=O)(=O)c2ccc(F)cc2)CC1,1,-1,-8,0,-2,0,x,x
COc1cc(-c2ccc3c(=O)c4ccccc4n(C)c3c2)cc(OC)c1OC,-4,0,-6,5,18*,8,0,1
COc1ccc(C(=O)N(C)C2CCCN(Cc3ccccc3F)C2)cc1OC (stereo unspecified),-22,-1,-2,-1,17*,7,-1,-3
SMILES,Hep lipid drop,MC4R barr agon,PREPL inhibitor,NTR1 ag,m5-HT2A agonist,MC4R antag cAMP,OPRM1 ag,HTR2A ag conf
O=C1c2ccccc2C(=O)N1c1ncccn1,-1,1,-1,0,22*,8,0,3
COc1cc(CN2CCN(Cc3c[nH]c4ccccc34)CC2CCO)cc(OC)c1 (stereo unspecified),0,-1,x,0,19*,2,-1,5
COc1ccc(S(=O)(=O)N2CCOCC2)cc1NC(=O)c1cccc2c(=O)c(C)c(-c3ccccc3)oc12,-13,-2,1,5,-2,-1,x,x
CCOC(=O)c1ccc(NC(=O)CCS(=O)(=O)Cc2ccccc2)cc1,16,4,1,2,15*,-4,0,13
NC(=O)c1c(NC(=O)c2ccncc2)sc2c1CCCC2,15,-4,13,3,18*,11,0,5
COc1ccc(-c2ccc(CN3C(C(C)C)C(=O)N(Cc4cn(Cc5ccco5)nn4)CCS3(=O)=O)cc2)cc1OC (stereo unspecified),x,0,x,x,0,0,x,x
CCOc1ccc(CCNC(=O)C2CC(C)=CCC2C(=O)O)cc1OCC (stereo unspecified),-1,-1,1,0,-1,1,x,x
COc1cccc(NC(=O)C2CC2(c2cccc(OC)c2)c2cccc(OC)c2)c1 (stereo unspecified),42,-1,7,0,1,11,x,x
Nc1c(C(=O)N/N=C/c2cccnc2)oc2nc(-c3ccco3)cc(-c3ccco3)c12,19,-2,29,2,3,-6,x,x
CO/N=C(\CS(=O)(=O)Cc1ccc(OC)cc1)c1ccc(Cl)cc1,x,8,3,-1,0,-2,x,x
COC(=O)c1ccc(NC(=O)Nc2ccc([N+](=O)[O-])cc2)cc1,-4,-1,10,24,-4,2,x,x
CC(C)Cn1c(N)c(C(=O)CSc2n[nH]c(N)n2)c(=O)n(C)c1=O,x,-2,10,-2,25*,3,-1,-3
Cc1ccnc(Nc2nc(-c3ccc(Cl)cc3)cs2)c1,x,1,3,10,0,11,x,x
O=C(Nc1ccc(Cl)cc1)c1ccco1,5,-2,-12,0,15*,18,0,-3
COc1ccc(CCC(=O)Nc2nc(C)c(C(=O)N(C)C)s2)cc1,6,-3,17,0,2,-2,x,x

# Screening data (PubChem)
